According to ChEMBL document CHEMBL4359812, “Nitric Oxide-Releasing Selective Estrogen Receptor Modulators: A Bifunctional Approach to Improve the Therapeutic Index” (J Med Chem, 2019):
Activity calls are given as the source filed them. No cut-off for these calls is given here.

What was measured:
[1] = Drug metabolism in pH 7.5 PBS assessed as nitric oxide release at 50 uM measured after 90 mins in presence of K3[Fe(CN)6] by 2,3-diaminonaphthalene-based fluorescence assay
How it was run: (§1)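 Compound incubated 90 min at 37 °C in PBS pH 7.5 alone, with human plasma, with 50 μM K3[Fe(CN)6], or with 5 mM L-cysteine. Nitrite reacted with 2,3-diaminonaphthalene under acid to give fluorescent naphthotriazole; HgCl2 added to release S-nitrosothiol-bound NO. Release given as % of 1 mol NO/mol compound; 3−4 experiments in duplicate (n = 6−8), mean ± SEM.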

[2] = Drug metabolism in pH 7.5 PBS assessed as nitric oxide release at 50 uM measured after 90 mins in presence of L-cysteine by 2,3-diaminonaphthalene-based fluorescence assay; how it was run: as §1
A2058 [3] = test: Antiproliferative activity against human A2058 cells assessed as cell viability at 50 uM measured after 24 hrs by celltiter-blue assay relative to control; type: functional; conditions: A2058, 24 h, read-out: Activity
How it was run: (§2)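 Human melanoma cells seeded at 8.5 × 10^4 cells/well in 96-well plates and treated 24 h with test compound (up to 50 μM) against a DMSO control; viability read as in the group's earlier method. Three to five independent experiments (n = 9−15); mean ± SEM, ANOVA with Bonferroni post hoc test vs DMSO.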

Estrogen receptor beta = Estrogen receptor beta (Homo sapiens, UniProt Q92731)
Chain of Estrogen receptor beta (Q92731 whole entry): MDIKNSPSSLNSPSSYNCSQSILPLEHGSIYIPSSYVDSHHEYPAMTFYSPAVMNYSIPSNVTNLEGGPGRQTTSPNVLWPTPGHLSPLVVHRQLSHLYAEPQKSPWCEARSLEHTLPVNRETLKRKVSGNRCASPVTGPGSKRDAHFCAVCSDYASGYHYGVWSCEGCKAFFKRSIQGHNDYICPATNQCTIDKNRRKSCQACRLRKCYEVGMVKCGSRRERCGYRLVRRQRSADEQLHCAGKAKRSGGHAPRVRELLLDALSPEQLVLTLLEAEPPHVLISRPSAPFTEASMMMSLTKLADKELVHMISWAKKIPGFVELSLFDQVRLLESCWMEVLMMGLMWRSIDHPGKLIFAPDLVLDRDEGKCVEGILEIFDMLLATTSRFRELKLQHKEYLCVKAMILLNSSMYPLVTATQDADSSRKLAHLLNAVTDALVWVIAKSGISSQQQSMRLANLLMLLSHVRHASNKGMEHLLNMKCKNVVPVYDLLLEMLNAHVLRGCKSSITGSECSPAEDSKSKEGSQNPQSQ

MEL-JUSO [4] = test: Antiproliferative activity against human MelJuSo cells assessed as cell viability at 50 uM measured after 24 hrs by celltiter-blue assay relative to control; type: functional; conditions: read-out: Activity; how it was run: as §2
[5] = Drug metabolism in pH 7.5 PBS assessed as free nitrite level at 50 uM measured after 90 mins in presence of L-cysteine by 2,3-diaminonaphthalene-based fluorescence assay; how it was run: as §1
Estrogen receptor = molecular target: T1, Estrogen receptor (Homo sapiens, UniProt P03372)
T1 sequence (P03372 whole entry): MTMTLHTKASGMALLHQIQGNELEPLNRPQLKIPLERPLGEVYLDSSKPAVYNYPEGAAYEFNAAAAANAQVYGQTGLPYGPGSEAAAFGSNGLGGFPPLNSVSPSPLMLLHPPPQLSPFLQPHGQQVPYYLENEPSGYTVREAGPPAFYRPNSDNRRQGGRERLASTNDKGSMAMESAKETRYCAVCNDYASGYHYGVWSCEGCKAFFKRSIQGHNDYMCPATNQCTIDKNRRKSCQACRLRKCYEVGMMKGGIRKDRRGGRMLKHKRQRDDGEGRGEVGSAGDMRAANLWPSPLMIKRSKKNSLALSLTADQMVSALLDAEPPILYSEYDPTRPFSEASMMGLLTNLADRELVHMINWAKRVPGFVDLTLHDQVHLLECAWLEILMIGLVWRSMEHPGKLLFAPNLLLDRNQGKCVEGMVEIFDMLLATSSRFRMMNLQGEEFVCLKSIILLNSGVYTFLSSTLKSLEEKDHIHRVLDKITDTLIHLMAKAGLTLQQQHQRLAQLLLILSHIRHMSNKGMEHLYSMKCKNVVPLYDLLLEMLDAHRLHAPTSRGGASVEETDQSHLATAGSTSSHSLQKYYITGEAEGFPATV

[6] = Drug metabolism in pH 7.5 PBS assessed as S-nitroso-thiol level at 50 uM measured after 90 mins in presence of L-cysteine by 2,3-diaminonaphthalene-based fluorescence assay; how it was run: as §1
MEL-JUSO [7] = test: Antiproliferative activity against human MelJuSo cells assessed as reduction in cell viability measured after 24 hrs by celltiter-blue assay; type: functional, cell-based; how it was run: as §2
MDA-MB-231 [8] = test: Antiproliferative activity against human MDA-MB-231 cells assessed as cell viability at 50 uM measured after 24 hrs by celltiter-blue assay relative to control; type: functional; conditions: MDA-MB-231, 24 h, read-out: Activity
How it was run: (§3)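 Breast adenocarcinoma lines: MCF-7 grown in Leibovitz's L-15 with 10% FCS and 1% pen/strep without CO2; MDA-MB-231 grown in DMEM with 10% FCS and 1% pen/strep at 5% CO2; both at 37 °C. Viability measured after 24 h treatment at 50 μM vs DMSO. Three independent experiments (n = 9); mean ± SEM, ANOVA/Bonferroni.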

A2058 [9] = test: Antiproliferative activity against human A2058 cells assessed as reduction in number of proliferating cells at 25 uM measured after 48 hrs by cell counting analysis; type: functional, cell-based
How it was run: (§4)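 A2058 cells plated at 0.5 × 10^6 (24 h) or 0.35 × 10^6 (48 h) per well, Mel-Juso at 0.6 × 10^6 or 0.45 × 10^6. After 24 h cells were treated with 0−50 μM, DMSO as control, then counted electronically after 24 or 48 h. Three independent experiments; mean ± SEM, ANOVA/Bonferroni vs DMSO.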

HUVEC [10] = test: Cytotoxicity against HUVEC assessed as reduction in cell viability measured after 24 hrs by celltiter-blue assay; type: cell-based; conditions: Homo sapiens
How it was run: (§5)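 HUVEC grown in endothelial cell growth medium at 37 °C, seeded at 7 × 10^4 cells/well in 96-well plates, treated 24 h with test compound up to 50 μM, DMSO as control; viability read as in the group's earlier method.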

[11] = Stability of the compound in human whole blood measured after 6 hrs by HPLC analysis; type: ADME, tissue-based
How it was run: (§6)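 Compound incubated 0 to 6 h in human whole blood at 37 °C; proteins precipitated 1:2 (v/v); supernatant analysed by reversed-phase C18 HPLC at 254 nm, water/MeCN gradient with 0.1% TFA, 3.0 mL/min at 50 °C.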

MEL-JUSO [12] = test: Antiproliferative activity against human MelJuSo cells assessed as reduction in number of proliferating cells at 25 uM measured after 48 hrs by cell counting analysis; type: functional, cell-based; how it was run: as §4
A2058 [13] = test: Antiproliferative activity against human A2058 cells assessed as reduction in cell viability measured after 24 hrs by celltiter-blue assay; type: functional, cell-based; conditions: A2058, 24 h; how it was run: as §2
HUVEC [14] = test: (§7) Cytotoxicity against HUVEC assessed as cell viability at 50 uM measured after 24 hrs by celltiter-blue assay; type: cell-based; conditions: human, huvec, 24 h, 50 µM; BLD = below limit of detection; how it was run: as §5
MCF7 [15] = test: Antiproliferative activity against human MCF7 cells assessed as reduction in number of proliferating cells measured after 48 hrs by cell counting analysis; type: functional, cell-based
How it was run: (§8)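 MCF-7 (L-15 with 10% FCS, no CO2) and MDA-MB-231 (DMEM with 10% FCS, 5% CO2) treated 48 h with test compound over a concentration range, DMSO as control; proliferating cells counted. Four independent experiments (n = 8); mean ± SEM, ANOVA with Bonferroni post hoc test vs DMSO.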

MCF7 [16] = test: Antiproliferative activity against human MCF7 cells assessed as cell viability at 50 uM measured after 24 hrs by celltiter-blue assay relative to control; type: functional; conditions: MCF7, 24 h, read-out: Activity; how it was run: as §3
MDA-MB-231 [17] = test: Antiproliferative activity against human MDA-MB-231 cells assessed as reduction in number of proliferating cells measured after 48 hrs by cell counting analysis; type: functional, cell-based; how it was run: as §8
[18] = Retention time of the compound in human whole blood by HPLC analysis; type: ADME, tissue-based; how it was run: as §6
[19] = Effect on ER/PI3K pathway in HUVEC assessed as upregulation of COX2 expression measured after 24 hrs by Western blot analysis; type: ADME, cell-based; conditions: human
How it was run: (§9)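 HUVEC treated 24 h with test compounds at various concentrations, with tamoxifen or 17β-estradiol as references, vs DMSO; COX-2 protein detected by Western blotting. Four independent experiments.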

[20] = Drug metabolism in pH 7.5 PBS assessed as nitric oxide release at 50 uM measured after 90 mins in presence of […] by 2,3-diaminonaphthalene-based fluorescence assay
[21] = Drug metabolism in human whole blood assessed as 5d formation measured after 6 hrs by HPLC analysis; type: ADME, tissue-based; how it was run: as §6
MEL-JUSO [22] = test: Antiproliferative activity against human MelJuSo cells assessed as reduction in number of proliferating cells at 50 uM measured after 48 hrs by cell counting analysis; type: functional, cell-based; how it was run: as §4
[23] = Effect on ER/PI3K pathway in HUVEC assessed as upregulation of COX2 expression up to 20 uM measured after 24 hrs by Western blot analysis; type: ADME, cell-based; conditions: human; how it was run: as §9
[24] = Drug metabolism in human whole blood assessed as nitric oxide release measured after 6 hrs by HPLC analysis; type: ADME, tissue-based; how it was run: as §6
[25] = as §7; type: cell-based; conditions: human, HUVEC cells; read-out: Activity; how it was run: as §5
A2058 [26] = test: Antiproliferative activity against human A2058 cells assessed as reduction in number of proliferating cells at 50 uM measured after 48 hrs by cell counting analysis; type: functional, cell-based; how it was run: as §4
[27] = Effect on ER/PI3K pathway in HUVEC assessed as change COX2 expression up to 1 uM measured after 24 hrs by Western blot analysis; type: ADME, cell-based; conditions: human; how it was run: as §9

IC50 (Estrogen receptor beta) [µM]	IC50 (Estrogen receptor) [µM]	SMILES	Drug metabolism [1] [%]	Drug metabolism [2] [%]	viability at 50 µM (A2058 [3]) [%]	viability at 50 µM (MEL-JUSO [4]) [%]	Drug metabolism [5] [%]	Drug metabolism [6] [%]	also measured
0.18	> 5	CS(=O)(=O)c1ccc(C(CCCCO)=C(c2ccc(F)cc2)c2ccc(F)cc2)cc1			17	20.5			EC50 (MEL-JUSO [7]): 34.9 µM; viability at 50 µM (MDA-MB-231 [8]): 86.4%; Activity (A2058 [9]): Active; EC50 (HUVEC [10]): 19.6 µM; Stability [11]: Stable; Activity (MEL-JUSO [12]): Active; EC50 (A2058 [13]): 39.9 µM; Activity (HUVEC [14]): Bld; Activity (MCF7 [15]): Dose-dependent effect; viability at 50 µM (MCF7 [16]): 72.2%; Activity (MDA-MB-231 [17]): Dose-dependent effect; Retention_time [18]: 14.5 min; Activity [19]: Dose-dependent effect
3	> 5	CS(=O)(=O)c1ccc(C(CCCO)=C(c2ccc(F)cc2)c2ccc(F)cc2)cc1			47.6	31.4			EC50 (MEL-JUSO [7]): 36.3 µM; EC50 (A2058 [13]): 27.5 µM
1.4	> 5	CS(=O)(=O)c1ccc(C(CCCCO)=C(c2ccccc2)c2ccccc2)cc1			106	68.6			
0.2	> 5	CS(=O)(=O)c1ccc(C(CCCCO[N+](=O)[O-])=C(c2ccc(F)cc2)c2ccc(F)cc2)cc1	2.5	3.8	106	101	0.4	3.4	viability at 50 µM (MDA-MB-231 [8]): 91.3%; Drug metabolism [21]: Metabolite_Detected; Activity (MEL-JUSO [22]): inactive; Activity [23]: Not Active; Drug metabolism [24]: Metabolite_Detected; viability at 24 h, 50 µM [25]: 91.1%; viability at 50 µM (MCF7 [16]): 82.8%; Retention_time [18]: 16.4 min; Activity (A2058 [26]): inactive
1.3	> 5	CS(=O)(=O)c1ccc(C(CCCCO[N+](=O)[O-])=C(c2ccccc2)c2ccccc2)cc1	1.1	0.5	120	87.1	0.9	0.4	Drug metabolism [20]: 0.1%
> 5	> 5	CS(=O)(=O)c1ccc(C(CCCO[N+](=O)[O-])=C(c2ccc(F)cc2)c2ccc(F)cc2)cc1	0.1	2	107	91.5	0.1	1.9	Drug metabolism [20]: 2.2%

Continued, compound first:

SMILES	IC50 (Estrogen receptor beta) [µM]	IC50 (Estrogen receptor) [µM]	Drug metabolism [1] [%]	Drug metabolism [2] [%]	viability at 50 µM (A2058 [3]) [%]	viability at 50 µM (MEL-JUSO [4]) [%]	Drug metabolism [5] [%]	Drug metabolism [6] [%]	also measured
CS(=O)(=O)c1ccc(C(CCCO[N+](=O)[O-])=C(c2ccccc2)c2ccccc2)cc1	2.7	> 5	1.5	2	117	96.5	0.7	1.3	
O=S(=O)(NO)c1ccccc1			48.3	3.6			0.3	3.3	Drug metabolism [20]: 33.5%
CCCCC(=C(c1ccc(F)cc1)c1ccc(F)cc1)c1ccc(S(C)(=O)=O)cc1					117	75.4			
CS(=O)(=O)c1ccc(C(CCCO)=C(c2ccccc2)c2ccccc2)cc1	1.5	> 5			63	52.7			
CC(=O)Oc1ccccc1C(=O)Oc1ccc(CO[N+](=O)[O-])cc1			0.2	4.4			0.8	3.6	
CC/C(=C(\c1ccccc1)c1ccc(OCCN(C)C)cc1)c1ccccc1 [TAMOXIFEN]					1.8	1			EC50 (MEL-JUSO [7]): 14.6 µM; Activity [27]: Active; EC50 (A2058 [13]): 12.5 µM
